{"source": "ChEMBL document CHEMBL5107937", "about": "“Synthesis and antitumour evaluation of indole-2-carboxamides against paediatric brain cancer cells” (RSC Med Chem, 2021)", "key": {"[1]": {"assay": "Cytotoxicity against human BT-16 cells assessed as reduction in cell viability incubated for 72 hrs by PrestoBlue reagent based cell viability assay", "format": "functional", "conditions": "BT-16, 72 h", "outline": "(§1)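 Viability screen run in triplicate. IC50 is the compound dose giving 50% inhibition of cell viability, taken as cytotoxicity.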"}, "[2]": {"system": "KNS-42", "assay": "Antiproliferative activity against human KNS-42 cells assessed as cell growth inhibition incubated for 72 hrs by MTT assay", "format": "functional, cell-based", "conditions": "KNS-42, 72 h", "outline": "(§2)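 Proliferation screen run in triplicate. IC50 is the compound dose giving 50% inhibition of cell proliferation.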"}, "[3]": {"system": "KNS-42", "assay": "Cytotoxicity against human KNS-42 cells assessed as reduction in cell viability incubated for 72 hrs by PrestoBlue reagent based cell viability assay", "format": "functional", "conditions": "KNS-42, 72 h", "outline": "as §1"}, "[4]": {"assay": "Antiproliferative activity against human HFF-1 cells assessed as cell growth inhibition incubated for 72 hrs by MTT assay", "format": "toxicity, cell-based", "outline": "as §2"}, "[5]": {"target": "T1, Cannabinoid receptor 2 (Homo sapiens, UniProt P34972)", "T1 sequence (P34972 whole entry)": "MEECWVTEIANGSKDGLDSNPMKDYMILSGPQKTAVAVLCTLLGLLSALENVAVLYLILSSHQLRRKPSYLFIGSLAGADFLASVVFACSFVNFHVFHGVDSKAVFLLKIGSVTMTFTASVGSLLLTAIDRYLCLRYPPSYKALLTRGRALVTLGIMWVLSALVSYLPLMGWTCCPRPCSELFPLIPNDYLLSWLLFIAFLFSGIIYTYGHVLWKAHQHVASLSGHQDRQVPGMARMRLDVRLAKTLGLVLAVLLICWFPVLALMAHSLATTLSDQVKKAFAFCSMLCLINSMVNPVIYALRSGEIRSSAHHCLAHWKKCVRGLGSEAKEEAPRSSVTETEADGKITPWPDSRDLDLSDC", "assay": "Antagonist activity at human CB2R expressed in mouse AtT20 cells at 10 uM by FLIPR membrane potential assay", "format": "functional, cell-based", "outline": "(§3)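 AtT-20 cells stably carrying human CB1R or human CB2R were pre-incubated with compound or vehicle for 60 minutes. 500 nM CP 55940 was then added and membrane potential responses were recorded. IC50 is for inhibition of the agonist response.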"}, "[6]": {"target": "T2, Cannabinoid receptor 1 (Homo sapiens, UniProt P21554)", "T2 sequence (P21554 whole entry)": "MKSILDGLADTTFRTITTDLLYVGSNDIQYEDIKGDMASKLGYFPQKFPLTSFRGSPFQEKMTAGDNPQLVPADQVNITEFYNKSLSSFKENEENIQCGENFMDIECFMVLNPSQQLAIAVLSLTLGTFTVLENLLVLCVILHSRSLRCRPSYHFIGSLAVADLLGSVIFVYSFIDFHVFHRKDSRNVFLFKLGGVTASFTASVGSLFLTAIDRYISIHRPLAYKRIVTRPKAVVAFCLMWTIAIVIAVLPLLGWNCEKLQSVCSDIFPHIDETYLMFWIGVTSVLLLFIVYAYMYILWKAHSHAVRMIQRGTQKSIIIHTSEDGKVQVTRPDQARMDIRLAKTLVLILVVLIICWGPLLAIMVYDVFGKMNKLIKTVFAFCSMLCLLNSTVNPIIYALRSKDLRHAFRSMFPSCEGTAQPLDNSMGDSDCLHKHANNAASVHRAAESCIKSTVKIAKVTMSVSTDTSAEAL", "assay": "Agonist activity at human CB1R expressed in mouse AtT20 cells at 10 uM by FLIPR membrane potential assay", "format": "functional, cell-based", "outline": "(§4)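 Agonist mode: AtT-20 cells stably transfected with human CB1R or human CB2R; membrane potential responses recorded.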"}, "[7]": {"assay": "Octanol-water partition coefficient, logP of the compound", "format": "physicochemical"}, "[8]": {"assay": "Cytotoxicity against human BT-12 cells assessed as reduction in cell viability incubated for 72 hrs by PrestoBlue reagent based cell viability assay", "format": "functional", "conditions": "BT-12, 72 h", "outline": "as §1"}, "[9]": {"assay": "Cytotoxicity against human HFF-1 cells assessed as reduction in cell viability incubated for 72 hrs by PrestoBlue reagent based cell viability assay", "format": "toxicity", "outline": "as §1"}, "[10]": {"system": "Daoy", "assay": "Antiproliferative activity against human Daoy cells assessed as cell growth inhibition incubated for 72 hrs by MTT assay", "format": "functional, cell-based", "outline": "as §2"}, "[11]": {"target": "T2, Cannabinoid receptor 1", "assay": "Antagonist activity at human CB1R expressed in mouse AtT20 cells by FLIPR membrane potential assay", "format": "functional, cell-based", "outline": "as §3"}, "[12]": {"target": "T1, Cannabinoid receptor 2", "assay": "Agonist activity at human CB2R expressed in mouse AtT20 cells at 10 uM by FLIPR membrane potential assay", "format": "functional, cell-based", "outline": "as §4"}, "[13]": {"system": "Daoy", "assay": "Cytotoxicity against human Daoy cells assessed as reduction in cell viability incubated for 72 hrs by PrestoBlue reagent based cell viability assay", "format": "functional", "outline": "as §1"}, "[14]": {"assay": "Antiproliferative activity against human BT-12 cells assessed as cell growth inhibition incubated for 72 hrs by MTT assay", "format": "functional, cell-based", "conditions": "BT-12, 72 h", "outline": "as §2"}, "[15]": {"assay": "Antiproliferative activity against human BT-16 cells assessed as cell growth inhibition incubated for 72 hrs by MTT assay", "format": "functional, cell-based", "conditions": "BT-16, 72 h", "outline": "as §2"}, "[16]": {"target": "T2, Cannabinoid receptor 1", "assay": "Antagonist activity at human CB1R expressed in mouse AtT20 cells at 10 uM by FLIPR membrane potential assay", "format": "functional, cell-based", "outline": "as §3"}}, "data": [{"compound": "O=C(NCCc1ccc2c(c1)OCO2)c1cc2c(F)cc(F)cc2[nH]1", "values": [{"measurement": "IC50", "setting": "[1]", "value": 2.72, "unit": "µM"}, {"measurement": "IC50", "setting": "[2]", "value": 2.88, "unit": "µM"}, {"measurement": "IC50", "setting": "[3]", "value": 2.34, "unit": "µM"}, {"measurement": "IC50 at 72 h", "setting": "[4]", "value": 6.98, "unit": "µM"}, {"measurement": "inhibition", "setting": "[5]", "value": "< 50", "unit": "%"}, {"measurement": "Activity", "setting": "[6]", "value": "< 50", "unit": "%"}, {"measurement": "logP", "setting": "[7]", "value": 3.02}, {"measurement": "IC50", "setting": "[8]", "value": 6.08, "unit": "µM"}, {"measurement": "IC50 at 72 h", "setting": "[9]", "value": 81, "unit": "µM"}, {"measurement": "IC50", "setting": "[10]", "value": 9.91, "unit": "µM"}, {"measurement": "IC50", "setting": "[11]", "value": 0.373, "unit": "µM"}, {"measurement": "Activity", "setting": "[12]", "value": "< 50", "unit": "%"}, {"measurement": "IC50", "setting": "[13]", "value": 3.65, "unit": "µM"}, {"measurement": "IC50", "setting": "[14]", "value": 4.1, "unit": "µM"}, {"measurement": "IC50", "setting": "[15]", "value": 7.53, "unit": "µM"}]}, {"compound": "O=C(NC12CC3CC(CC(C3)C1)C2)c1cc(=O)c2ccc(Cl)c(Cl)c2[nH]1", "values": [{"measurement": "IC50", "setting": "[2]", "value": "> 10", "unit": "µM"}, {"measurement": "IC50", "setting": "[3]", "value": "> 10", "unit": "µM"}]}, {"compound": "CCCC(C)(C)c1ccc2c(c1)OC(C)(C)[C@@H]1CC=C(C)C[C@@H]21", "values": [{"measurement": "IC50", "setting": "[2]", "value": "> 10", "unit": "µM"}, {"measurement": "IC50", "setting": "[3]", "value": "> 10", "unit": "µM"}]}, {"compound": "O=C(NCc1ccc2c(c1)OCO2)c1cc2c(F)cc(F)cc2[nH]1", "values": [{"measurement": "IC50", "setting": "[2]", "value": "> 10", "unit": "µM"}, {"measurement": "IC50", "setting": "[3]", "value": "> 10", "unit": "µM"}]}, {"compound": "O=C(NC12CC3CC(CC(C3)C1)C2)c1cc2ccccc2n1CCCCO", "values": [{"measurement": "IC50", "setting": "[2]", "value": "> 10", "unit": "µM"}, {"measurement": "IC50", "setting": "[3]", "value": 4.75, "unit": "µM"}]}, {"compound": "O=C(NC12CC3CC(CC(C3)C1)C2)c1nc2ccccc2[nH]1", "values": [{"measurement": "IC50", "setting": "[2]", "value": "> 10", "unit": "µM"}, {"measurement": "IC50", "setting": "[3]", "value": "> 10", "unit": "µM"}]}, {"compound": "O=C(NC12CC3CC(CC(C3)C1)C2)c1ccc(NC(=O)c2cc3c(F)cc(F)cc3[nH]2)cc1", "values": [{"measurement": "IC50", "setting": "[2]", "value": "> 10", "unit": "µM"}, {"measurement": "IC50", "setting": "[3]", "value": "> 10", "unit": "µM"}]}, {"compound": "O=C(NC12CC3CC(CC(C3)C1)C2)c1c[nH]c2ccc(Cl)cc2c1=O", "values": [{"measurement": "IC50", "setting": "[2]", "value": "> 10", "unit": "µM"}, {"measurement": "IC50", "setting": "[3]", "value": "> 10", "unit": "µM"}]}, {"compound": "O=C(Nc1nc2ccccc2[nH]1)c1cc2c(F)cc(F)cc2[nH]1", "values": [{"measurement": "IC50", "setting": "[1]", "value": 1.37, "unit": "µM"}, {"measurement": "IC50", "setting": "[2]", "value": 4.03, "unit": "µM"}, {"measurement": "IC50", "setting": "[3]", "value": 4.49, "unit": "µM"}, {"measurement": "IC50 at 72 h", "setting": "[4]", "value": 3.03, "unit": "µM"}, {"measurement": "inhibition", "setting": "[5]", "value": "< 50", "unit": "%"}, {"measurement": "Activity", "setting": "[6]", "value": "< 50", "unit": "%"}, {"measurement": "logP", "setting": "[7]", "value": 2.69}, {"measurement": "IC50", "setting": "[8]", "value": 7.65, "unit": "µM"}, {"measurement": "IC50 at 72 h", "setting": "[9]", "value": 115, "unit": "µM"}, {"measurement": "IC50", "setting": "[10]", "value": 2.31, "unit": "µM"}, {"measurement": "Activity", "setting": "[12]", "value": "< 50", "unit": "%"}, {"measurement": "IC50", "setting": "[13]", "value": 1.02, "unit": "µM"}, {"measurement": "inhibition", "setting": "[16]", "value": "< 50", "unit": "%"}, {"measurement": "IC50", "setting": "[14]", "value": 1.79, "unit": "µM"}, {"measurement": "IC50", "setting": "[15]", "value": 5.41, "unit": "µM"}]}, {"compound": "O=C(NC12CC3CC(CC(C3)C1)C2)c1c[nH]c2cc(Cl)cc(Cl)c2c1=O", "values": [{"measurement": "IC50", "setting": "[2]", "value": 9.17, "unit": "µM"}, {"measurement": "IC50", "setting": "[3]", "value": "> 10", "unit": "µM"}]}, {"compound": "O=C(NC12CC3CC(CC(C3)C1)C2)c1cc(=O)c2cc(Cl)ccc2[nH]1", "values": [{"measurement": "IC50", "setting": "[2]", "value": 6.11, "unit": "µM"}, {"measurement": "IC50", "setting": "[3]", "value": "> 10", "unit": "µM"}]}, {"compound": "Cc1c(C(=O)c2cccc3ccccc23)c2cccc3c2n1[C@@H](CN1CCOCC1)CO3", "values": [{"measurement": "IC50", "setting": "[1]", "value": 4.74, "unit": "µM"}, {"measurement": "IC50", "setting": "[2]", "value": 8.07, "unit": "µM"}, {"measurement": "IC50", "setting": "[3]", "value": 8.02, "unit": "µM"}, {"measurement": "IC50 at 72 h", "setting": "[4]", "value": 1.82, "unit": "µM"}, {"measurement": "logP", "setting": "[7]", "value": 4.13}, {"measurement": "IC50", "setting": "[8]", "value": 8.6, "unit": "µM"}, {"measurement": "IC50 at 72 h", "setting": "[9]", "value": 0.023, "unit": "µM"}, {"measurement": "IC50", "setting": "[10]", "value": 6.09, "unit": "µM"}, {"measurement": "IC50", "setting": "[13]", "value": "> 10", "unit": "µM"}, {"measurement": "IC50", "setting": "[14]", "value": 9.32, "unit": "µM"}, {"measurement": "IC50", "setting": "[15]", "value": 4.57, "unit": "µM"}]}, {"compound": "O=C(NC12CC3CC(CC(C3)C1)C2)c1n[nH]c2ccccc12", "values": [{"measurement": "IC50", "setting": "[2]", "value": "> 10", "unit": "µM"}, {"measurement": "IC50", "setting": "[3]", "value": "> 10", "unit": "µM"}]}, {"compound": "Cc1cccc(CNC(=O)c2cc3c(F)cc(F)cc3[nH]2)c1", "values": [{"measurement": "IC50", "setting": "[2]", "value": "> 10", "unit": "µM"}, {"measurement": "IC50", "setting": "[3]", "value": "> 10", "unit": "µM"}]}, {"compound": "O=C(NC12CC3CC(CC(C3)C1)C2)c1c[nH]c2c(Cl)c(Cl)ccc2c1=O", "values": [{"measurement": "IC50", "setting": "[2]", "value": 8.05, "unit": "µM"}, {"measurement": "IC50", "setting": "[3]", "value": "> 10", "unit": "µM"}]}]}
